Assay results of several laboratories.
Protocols differ between the studies behind these lines.
Target: Serine/threonine-protein kinase VRK2 (VRK2, Homo sapiens, UniProt Q86Y07)

SMILES	test	setting	remaining binding
Cc1cnn2ncc(-c3ccnc(N(C)C)n3)c2c1	binding	1 µM	96%
O=C(NCC1CCOCC1)c1n[nH]cc1NC(=O)c1c(F)cccc1F	binding, competition with immobilised ligand	1 µM	100%
O=C(NCCCC1CCCCC1)c1ccc(CNC(=O)c2cnn(-c3ccccc3)c2C(F)(F)F)cc1	cell-free assay, competition with immobilised ligand	0.1 µM	100%
C[C@@H]1CCN(c2nccc(-c3cnn4ncccc34)n2)C1	binding	1 µM	82%
CCCCN(CCCC)C(=O)CN1C[C@@H](c2cc(OC)c3c(c2)OCO3)[C@H](C(=O)O)[C@H]1CC(C)(C)CCC	cell-free assay, competition with immobilised ligand	1 µM	95.4%
COc1ncc2cc3ccccc3nc2c1C#N	cell-free assay, competition with immobilised ligand	5 µM	98%
CNC(=O)[C@@H]1CC[C@@H](n2c(-c3ccc4cnccc4c3)nc3ccc(C(=O)NCc4cccc(C(N)=O)c4)cc32)C1	binding, competition with immobilised ligand	1 µM	100%
CCN1CCN(Cc2ccc(C(=O)Nc3ccc(C)c(Oc4ccc5c(c4)CC(=O)N5)c3)cc2C(F)(F)F)CC1	binding, competition with immobilised ligand	1 µM	100%
CN(CCCC(F)(F)F)c1nccc(-c2cnn3ncccc23)n1	binding	1 µM	100%
Nc1ncc2c(n1)-c1c([nH]c3ccc(C#CC4CC4)cc13)CCCC2	binding, competition with immobilised ligand	1 µM	100%
O=C(N1CCS(=O)(=O)CC1)N1C[C@H](c2ccc(OC(F)(F)F)cc2)C[C@H](c2nc(C3CC3)no2)C1	cell-free assay, competition with immobilised ligand	1 µM	90%
N[C@@H]1CCN(c2nccc(-c3cnn4ncccc34)n2)C1	binding	1 µM	100%
Cc1cnc(Nc2ccc(C(=O)N3CCC(N4CCCC4)CC3)cc2)nc1-c1cc2ccccc2s1	binding, competition with immobilised ligand	1 µM	81%
c1cnn2ncc(-c3ccnc(N4CCC45COC5)n3)c2c1	binding	1 µM	74%
O=C(c1ccc(Nc2ncc(Cl)c(-c3ccc(Cl)s3)n2)cc1)N1CCC(N2CCCC2)CC1	binding, competition with immobilised ligand	1 µM	56%
CNC(=O)Nc1ccc2c(c1)[C@@]1(CC2)OC(=O)N(CC(=O)N(Cc2ccc(F)cc2)[C@@H](C)C(F)(F)F)C1=O	cell-free assay, competition with immobilised ligand	1 µM	97%
c1cncc(-c2cccc(Nc3nccc(NC4CCCCC4)n3)c2)c1	binding, competition with immobilised ligand	10 µM	82%
C[C@H](c1ccnc(Nc2nc3ccc(-c4cc(N(C)C)ncn4)cc3[nH]2)c1)N1CCN(C(=O)CC(F)(F)F)CC1	cell-free assay, competition with immobilised ligand	0.1 µM	94%
O=C(NCCCN1CCOCC1)c1ccc(Nc2nccc(-c3cc4ccccc4s3)n2)cc1	binding, competition with immobilised ligand	1 µM	100%
CNC(=O)Nc1ccc2c(c1)CC[C@@]21OC(=O)N(CC(=O)N(Cc2ccc(F)cc2)[C@@H](C)C(F)(F)F)C1=O	cell-free assay, competition with immobilised ligand	1 µM	91%
CC1CCCN1c1nccc(-c2cnn3ncccc23)n1 (centres unmarked)	binding	1 µM	100%
Cc1c(NC(=O)c2cc(C(N)=O)nc3cc(F)ccc23)c(C(F)(F)F)nn1Cc1ccc(C(C)(C)C)cc1	cell-free assay, competition with immobilised ligand	1 µM	95%
FC(F)(F)Oc1cccc(-c2cnc3ccc(-c4ccncc4)nn23)c1	binding, competition with immobilised ligand	5 µM	75%
